ChEMBL document CHEMBL3351675, “Novel benzenesulfonylureas containing thiophenylpyrazoline moiety as potential antidiabetic and anticancer agents” (Bioorg Med Chem Lett, 2014)
Activity calls are given as the source filed them. No cut-off for these calls is given here.

How the values were obtained:
Rattus norvegicus [1] = experiment: Antidiabetic activity in overnight fasted Wistar rat assessed as reduction in plasma glucose level at 30 mg/kg, po by oral glucose tolerance test; format: functional, organism-based; design: dose 30 mg/kg
In short: (§1)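 Normal Wistar rats were given a glucose load by the oral glucose tolerance method, and plasma glucose rise was followed after oral test dosing. Glibenclamide was the reference drug. Data are mean ± SEM of six observations versus control, analysed by one-way ANOVA with Dunnett test (p < 0.05, p < 0.01).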

Rattus norvegicus [2] = experiment: Effect on body weight in Wistar rat model of streptozotocin-induced diabetes at 30 mg/kg, po measured over 15 days; format: ADME, organism-based; design: dose 30 mg/kg, route oral; details: in vivo, 360 h
[3] = biological target: Peroxisome proliferator-activated receptor gamma (Mus musculus) (UniProt P37238); experiment: Transactivation of PPARgamma (mouse) expressed in 3T3-L1 cells incubated for 24 hrs by luciferase reporter gene assay relative to rosiglitazone
Peroxisome proliferator-activated receptor gamma (Mus musculus), sequence (P37238 whole entry, looked up): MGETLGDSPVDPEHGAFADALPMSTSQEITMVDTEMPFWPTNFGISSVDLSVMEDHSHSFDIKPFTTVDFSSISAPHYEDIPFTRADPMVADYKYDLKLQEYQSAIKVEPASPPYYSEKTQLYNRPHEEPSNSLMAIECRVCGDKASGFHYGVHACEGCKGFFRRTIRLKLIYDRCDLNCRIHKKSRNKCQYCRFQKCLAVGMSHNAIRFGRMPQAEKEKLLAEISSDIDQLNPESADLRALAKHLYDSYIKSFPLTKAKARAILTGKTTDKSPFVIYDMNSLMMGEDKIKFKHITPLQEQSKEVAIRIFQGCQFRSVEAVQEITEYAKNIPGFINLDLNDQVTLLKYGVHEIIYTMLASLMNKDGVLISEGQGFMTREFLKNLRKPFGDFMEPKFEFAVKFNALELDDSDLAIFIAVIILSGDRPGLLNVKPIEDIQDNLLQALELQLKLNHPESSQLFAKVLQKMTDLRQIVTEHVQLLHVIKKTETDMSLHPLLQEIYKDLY

Rattus norvegicus [4] = experiment: Antidiabetic activity in Wistar rat model of streptozotocin-induced diabetes assessed as reduction in plasma glucose level at 30 mg/kg, po and dosage repeated for 15 days by GOD-POD method; format: functional, organism-based; design: dose 30 mg/kg
Rattus norvegicus [5] = experiment: Increase in body weight in Wistar rat model of streptozotocin-induced diabetes at 30 mg/kg, po measured over 15 days; format: ADME, organism-based; design: dose 30 mg/kg, route oral; details: in vivo, 360 h
3T3-L1 = experiment: Increase in PPARgamma gene expression in mouse 3T3L1 cells at 10 uM incubated for 24 hrs by RT-PCR method; format: functional
Rattus norvegicus [6] = experiment: Antidiabetic activity in overnight fasted Wistar rat assessed as reduction in plasma glucose level at 36 mg/kg, po by oral glucose tolerance test; format: functional, organism-based; design: dose 36 mg/kg; in short: as §1
Rattus norvegicus [7] = experiment: Antidiabetic activity in Wistar rat model of streptozotocin-induced diabetes assessed as reduction in plasma glucose level at 36 mg/kg, po and dosage repeated for 15 days by GOD-POD method; format: functional, organism-based; design: dose 36 mg/kg
Rattus norvegicus [8] = experiment: Effect on body weight in Wistar rat model of streptozotocin-induced diabetes at 36 mg/kg, po measured over 15 days; format: ADME, organism-based; design: dose 36 mg/kg, route oral; details: in vivo, 360 h

SMILES | inhibition (Rattus norvegicus [1]) | Activity (Rattus norvegicus [2]) | Activity [3] | inhibition (Rattus norvegicus [4]) | Activity (Rattus norvegicus [5]) | fold change (FC) (3T3-L1) | inhibition (Rattus norvegicus [6]) | inhibition (Rattus norvegicus [7]) | Activity (Rattus norvegicus [8])
COc1ccc(C2CC(c3cccs3)=NN2c2ccc(S(=O)(=O)NC(=O)Nc3ccc(C)cc3)cc2)cc1 (stereo not drawn) | Active | Non-toxic | inactive | – | – | – | – | – | –
COc1ccc(NC(=O)NS(=O)(=O)c2ccc(N3N=C(c4cccs4)CC3c3cccs3)cc2)cc1 (stereo not drawn) | Active | Non-toxic | inactive | Active | – | – | – | – | –
O=C(NCc1ccccc1)NS(=O)(=O)c1ccc(N2N=C(c3cccs3)CC2c2ccccc2)cc1 (stereo not drawn) | Active | Non-toxic | inactive | Active | – | – | – | – | –
Cc1ccc(C2CC(c3cccs3)=NN2c2ccc(S(=O)(=O)NC(=O)NCc3ccccc3)cc2)s1 (stereo not drawn) | Active | Non-toxic | inactive | – | – | – | – | – | –
CCCCNC(=O)NS(=O)(=O)c1ccc(N2N=C(c3cccs3)CC2c2ccccc2)cc1 (stereo not drawn) | Active | – | inactive | Active | Toxic | – | – | – | –
Cc1ccccc1NC(=O)NS(=O)(=O)c1ccc(N2N=C(c3cccs3)CC2c2ccccc2)cc1 (stereo not drawn) | Active | Non-toxic | inactive | Active | – | 0.95 | – | – | –
COc1ccc(Cl)cc1C(=O)NCCc1ccc(S(=O)(=O)NC(=O)NC2CCCCC2)cc1 [GLYBURIDE] | Active | – | inactive | Active | Toxic | 1 | – | – | –
CN(CCOc1ccc(CC2SC(=O)NC2=O)cc1)c1ccccn1 (stereo not drawn) [ROSIGLITAZONE] | – | – | – | – | – | 1.5 | Active | Active | Toxic
Cc1ccc(NC(=O)NS(=O)(=O)c2ccc(N3N=C(c4cccs4)CC3c3ccccc3)cc2)cc1 (stereo not drawn) | Active | – | inactive | Active | – | – | – | – | –
O=C(NCc1ccccc1)NS(=O)(=O)c1ccc(N2N=C(c3cccs3)CC2c2cccs2)cc1 (stereo not drawn) | Active | Non-toxic | inactive | – | – | – | – | – | –
Cc1ccc(C2CC(c3cccs3)=NN2c2ccc(S(=O)(=O)NC(=O)Nc3ccccc3C)cc2)s1 (stereo not drawn) | – | Non-toxic | – | – | – | – | – | – | –
CN(C)c1ccc(C2CC(c3cccs3)=NN2c2ccc(S(=O)(=O)NC(=O)NCc3ccccc3)cc2)cc1 (stereo not drawn) | Active | – | inactive | – | Toxic | – | – | – | –
Cc1ccc(NC(=O)NS(=O)(=O)c2ccc(N3N=C(c4cccs4)CC3c3ccc(N(C)C)cc3)cc2)cc1 (stereo not drawn) | Active | Non-toxic | inactive | – | – | – | – | – | –
COc1ccc(NC(=O)NS(=O)(=O)c2ccc(N3N=C(c4cccs4)CC3c3ccccc3)cc2)cc1 (stereo not drawn) | Active | Non-toxic | inactive | Active | – | – | – | – | –
CN(C)c1ccc(C2CC(c3cccs3)=NN2c2ccc(S(=O)(=O)NC(=S)NCc3ccccc3)cc2)cc1 (stereo not drawn) | Active | Non-toxic | inactive | – | – | – | – | – | –
CCCCNC(=O)NS(=O)(=O)c1ccc(N2N=C(c3cccs3)CC2c2cccs2)cc1 (stereo not drawn) | Active | – | inactive | – | Toxic | – | – | – | –
Cc1ccc(NC(=O)NS(=O)(=O)c2ccc(N3N=C(c4cccs4)CC3c3cccs3)cc2)cc1 (stereo not drawn) | Active | Non-toxic | inactive | – | – | – | – | – | –
